The source made the active and inactive calls. No cut-off for these calls is given here.
Experiments:
CHP-134 [1] = test: Growth inhibition of MYCN-amplified human CHP-134 cells assessed as reduction in cell viability measured after 3 days by Celltiter-glo assay; format: functional; conditions: CHP-134, 72 h, time 3 day
In short: (§1)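 MYCN-amplified Kelly and CHP-134 neuroblastoma cells were exposed to a nine-point serial dilution for 3 days. Viability was read by CellTiter-Glo and normalized to DMSO-treated cells, and GI50 was calculated. Values are reported with standard error of the mean. The highest dose tested was 5.00 or 2.50 μM.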

Tubulin (Homo sapiens) [2] = molecular target: T1, Tubulin (Homo sapiens) (UniProt P68371+Q9H4B7+P0DPH7+P68366+Q13509+Q71U36+P04350+Q3ZCM7+P07437+P68363+Q9BQE3+Q6PEY2+Q13885+Q9BVA1+Q9BUF5); test: Inhibition of tubulin polymerization (unknown origin) assessed as destabilization of microtubule formation at 5 uM incubated for 45 mins by plate reader analysis; format: protein-complex assay
[3] = Growth inhibition of MYCN-amplified human Kelly cells assessed as reduction in cell viability measured after 3 days by Celltiter-glo assay; format: functional; conditions: 72 h, time 3 day; in short: as §1
Kelly [4] = test: Induction of cell cycle arrest in human Kelly cells assessed as increase in cyclin B1 expression at 100 nM measured after 24 hrs by Western blot analysis; format: functional, cell-based
In short: (§2)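 Lysates immunoblotted for mitotic markers cyclin B1 and histone H3 phosphorylated at Ser10. GAPDH used as loading control. Levels compared against DMSO vehicle.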

[5] = Microsomal stability in human liver microsomes assessed as half life; format: ADME, Microsome
CHP-134 [6] = test: Induction of cell cycle arrest in human CHP-134 cells assessed as increase in phospho-histone H3 expression at 100 nM measured after 24 hrs by Western blot analysis; format: functional, cell-based; in short: as §2
CHP-134 [7] = test: Induction of cell cycle arrest in human CHP-134 cells assessed as increase in cyclin B1 expression level at 100 nM measured after 24 hrs by Western blot analysis; format: functional, cell-based; in short: as §2
Kelly [8] = test: Induction of cell cycle arrest in human Kelly cells assessed as increase in phospho-histone H3 expression at 100 nM measured after 24 hrs by Western blot analysis; format: functional, cell-based; in short: as §2
SK-N-BE(2)-C = test: Antiproliferative activity against MYCN-amplified human SK-N-BE(2)-C cells assessed as reduction in cell viability measured after 3 days by Cell titer-glo assay; format: functional, cell-based; conditions: time 3.0 day
CHP-134 [9] = test: Induction of cell cycle arrest in human CHP-134 cells assessed as increase in cyclin B1 expression level at 500 nM measured after 24 hrs by Western blot analysis; format: functional, cell-based
In short: (§3)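 Protein lysates were immunoblotted for the mitotic markers cyclin B1 and histone H3 phosphorylated at Ser10, with GAPDH as the loading control.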

Kelly [10] = test: Induction of cell cycle arrest in human Kelly cells assessed as increase in phospho-histone H3 expression at 500 nM measured after 24 hrs by Western blot analysis; format: functional, cell-based; in short: as §3
Kelly [11] = test: Effect on cell cycle distribution in human Kelly cells at 500 nM measured after 24 hrs by PI/RNAse staining based flow cytometric analysis; format: functional
In short: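 Kelly cells were treated with 500 nM compound or DMSO for 24 h. Cell cycle phase distribution was then profiled and quantified, with n = 3 biological replicates and standard error shown.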

CHP-134 [12] = test: Induction of cell cycle arrest in human CHP-134 cells assessed as increase in phospho-histone H3 expression at 500 nM measured after 24 hrs by Western blot analysis; format: functional, cell-based; in short: as §3
Tubulin (Homo sapiens) [13] = molecular target: T1, Tubulin (Homo sapiens); test: Disruption of microtubule network in human Kelly cells at 500 nM incubated for 24 hrs by DAPI staining based immunofluorescence analysis; format: cell-based
In short: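 Cells were then immunostained for α-tubulin (Alexa-488), with nuclei counterstained by DAPI. The microtubule network was examined in representative images.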

Kelly [14] = test: Induction of cell cycle arrest in human Kelly cells assessed as increase in cyclin B1 expression at 500 nM measured after 24 hrs by Western blot analysis; format: functional, cell-based; in short: as §3
Kelly [15] = test: Induction of cell cycle arrest in human Kelly cells assessed as accumulation of cells in G2/M phase at 100 nM measured after 24 hrs by PI/RNAse staining based flow cytometric analysis; format: functional
In short: (§4)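 Cell cycle phase distribution, including G2/M fraction, quantified. n = 3 biological replicates, standard error. Unpaired two-tailed t test.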

CHP-134 [16] = test: Induction of cell cycle arrest in human CHP-134 cells at 100 nM measured after 24 hrs by PI/RNAse staining based flow cytometric analysis; format: functional; in short: as §4
Tubulin (Homo sapiens) [17] = molecular target: T1, Tubulin (Homo sapiens); test: Disruption of microtubule network in human Kelly cells at 100 nM incubated for 24 hrs by DAPI staining based immunofluorescence analysis; format: cell-based
In short: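 Immunostained for α-tubulin (Alexa-488) with DAPI nuclear counterstain. Microtubule network integrity and tubulin compaction around nuclei assessed from representative images.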

COc1cc(-c2cccn3cc(-c4ccc(C)cc4)nc23)cc(OC)c1OC
GI50 (CHP-134 [1]): 152 nM
inhibition (Tubulin (Homo sapiens) [2]): Active
GI50 [3]: 217 nM

COc1cc(-c2cc(C)cn3cc(-c4ccc(C)cc4)nc23)cc(OC)c1OC
GI50 (CHP-134 [1]): 381 nM
GI50 [3]: 717 nM

COc1cc(-c2cccc3nc(-c4ccc(C)cc4)cn23)cc(OC)c1OC
GI50 (CHP-134 [1]): 3320 nM
GI50 [3]: 4920 nM

Cc1ccc(-c2cn3ccnc(-c4cc(Cl)c(F)c(Cl)c4)c3n2)cc1
GI50 (CHP-134 [1]): > 2500 nM
GI50 [3]: > 2500 nM

COc1cc(-c2cccn3cc(-c4ccc(Cl)cc4)nc23)cc(OC)c1OC
GI50 (CHP-134 [1]): 1620 nM
GI50 [3]: 3420 nM

COc1cc2c(c(OC)c1OC)-c1ccc(OC)c(=O)cc1[C@@H](NC(C)=O)CC2 [COLCHICINE]
GI50 (CHP-134 [1]): 8 nM
Activity (Kelly [4]): Active
half-life [5]: > 60 min
Activity (CHP-134 [6]): Active
Activity (CHP-134 [7]): Active
Activity (Kelly [8]): Active
GI50 [3]: 9 nM

COc1c(Cl)cc(-c2nccn3cc(-c4ccc(C)cc4)nc23)cc1Cl
GI50 (CHP-134 [1]): 79 nM
inhibition (Tubulin (Homo sapiens) [2]): Active
Activity (SK-N-BE(2)-C): Active
GI50 [3]: 165 nM

Cc1ccc(-c2cn3ccnc(-c4cc(F)cc(F)c4)c3n2)cc1
GI50 (CHP-134 [1]): 474 nM
GI50 [3]: 438 nM

COc1cc(-c2cccn3cc(-c4ccc(C(F)(F)F)cc4)nc23)cc(OC)c1OC
GI50 (CHP-134 [1]): 2090 nM
GI50 [3]: > 5000 nM

COc1c(F)cc(-c2nccn3cc(-c4ccc(C)cc4)nc23)cc1F
GI50 (CHP-134 [1]): 175 nM
Activity (CHP-134 [9]): inactive
Activity (Kelly [10]): inactive
inhibition (Tubulin (Homo sapiens) [2]): Active
half-life [5]: 36.1 min
Activity (SK-N-BE(2)-C): Active
GI50 [3]: 402 nM
Activity (Kelly [11]): inactive
Activity (CHP-134 [12]): inactive
Activity (Tubulin (Homo sapiens) [13]): inactive
Activity (Kelly [14]): inactive

COc1cc(-c2cccn3cc(-c4ccc(F)cc4)nc23)cc(OC)c1OC
GI50 (CHP-134 [1]): 1610 nM
GI50 [3]: 3000 nM

COc1ccc(-c2cn3cccc(-c4cc(OC)c(OC)c(OC)c4)c3n2)cc1
GI50 (CHP-134 [1]): 511 nM
GI50 [3]: 1370 nM

COc1cc(-c2nccn3cc(-c4ccc(C)cc4)nc23)cc(OC)c1OC
GI50 (CHP-134 [1]): 7 nM
inhibition (Tubulin (Homo sapiens) [2]): Active
Activity (Kelly [4]): Active
half-life [5]: 26 min
Activity (CHP-134 [6]): Active
Activity (SK-N-BE(2)-C): Active
Activity (CHP-134 [7]): Active
Activity (Kelly [8]): Active
GI50 [3]: 12 nM
Activity (Kelly [15]): Active
Activity (CHP-134 [16]): Active
Activity (Tubulin (Homo sapiens) [17]): Active

COc1c(Br)cc(-c2nccn3cc(-c4ccc(C)cc4)nc23)cc1Br
GI50 (CHP-134 [1]): 469 nM
GI50 [3]: 504 nM

Reference: ChEMBL document CHEMBL5390213 (ACS Med Chem Lett, 2023)
